A selection: hits, their analogues and other compounds. The true share with any hit is near 3.1%.
OX1R antag-1 = human HCRTR1 antagonism | O43613 | 330,000 compounds, 0.43% hits | inhibition, % at 5 µM | AID 434989 | CHO/OX1R cells, Fluo-8 calcium fluorescence, orexin A;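 active = inhibition above its plate's threshold, mean inhibition of all tested compounds on the plate plus 3 SD, cut at about 37% in these data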;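 also: 0% = orexin A challenge wells and 100% = SB-334867-A antagonist wells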
Target sequence (O43613 whole entry, looked up): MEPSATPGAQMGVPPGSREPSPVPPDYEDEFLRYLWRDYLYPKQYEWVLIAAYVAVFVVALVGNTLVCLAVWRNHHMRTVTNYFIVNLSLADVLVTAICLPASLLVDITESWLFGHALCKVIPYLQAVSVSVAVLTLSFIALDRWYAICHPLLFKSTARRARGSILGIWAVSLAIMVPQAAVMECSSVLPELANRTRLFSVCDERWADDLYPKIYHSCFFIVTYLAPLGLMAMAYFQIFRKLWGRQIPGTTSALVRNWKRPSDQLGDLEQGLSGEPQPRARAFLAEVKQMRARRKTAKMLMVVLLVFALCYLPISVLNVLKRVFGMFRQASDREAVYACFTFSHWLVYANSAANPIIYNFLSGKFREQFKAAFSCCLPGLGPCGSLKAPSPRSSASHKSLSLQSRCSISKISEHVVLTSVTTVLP
GPR7 antagonist = blocks human GPR7 receptor signaling. P48145. GPR7-expressing cells, fluorescence antagonist assay. inhibition, % at 4.4 µM. 290,000 compounds, 1.1% hits; in the data active = inhibition above about 16%, passing the limit was not always enough;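 also: cells stimulated with the agonist NPW; 0% = agonist with vehicle and 100% = vehicle without agonist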
CHO parental Ca = signal in parental CHO cells, OX1R antagonist counter-screen | 330,000 compounds, 0.63% hits | parental CHO-K1, ATP-induced calcium, Fluo-8 fluorescence | inhibition, % at 5.6 µM | AID 463079;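 active = inhibition above that plate's mean sample inhibition plus 3 SD, cut at about 26% in these data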;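 also: 0% = ATP-challenged DMSO wells and 100% = DMSO wells without ATP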
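Material: Parental CHO cells | Reagent: ATP | Compound dosing: Single nominal dose of 5.6 µM per compound | Detection: Intracellular calcium via Fluo-8 no-wash fluorescent dye | Read-out: % inhibition of ATP-induced calcium mobilization | Benchmarks: Low control ATP plus DMSO, high control DMSO only | Replicates: Singlicate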
GalR3 antag = antagonists of human GalR3; O60755; HEK293 GalR3-CNG cAMP membrane potential fluorescence; galR3 body fused to GalR1 C-terminus; inhibition, % at 3 µM; 360,000 compounds, 0.44% hits;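 active = inhibition above the screen-wide average plus 3 SD, cut at about 13% in these data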;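 also: forskolin and galanin both at EC90 stimulate the cells; cAMP rise reported by CNG channel membrane potential dye signal; 0% = forskolin plus galanin with DMSO and 100% = forskolin alone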
Target sequence (O60755 1-299 limits assumed): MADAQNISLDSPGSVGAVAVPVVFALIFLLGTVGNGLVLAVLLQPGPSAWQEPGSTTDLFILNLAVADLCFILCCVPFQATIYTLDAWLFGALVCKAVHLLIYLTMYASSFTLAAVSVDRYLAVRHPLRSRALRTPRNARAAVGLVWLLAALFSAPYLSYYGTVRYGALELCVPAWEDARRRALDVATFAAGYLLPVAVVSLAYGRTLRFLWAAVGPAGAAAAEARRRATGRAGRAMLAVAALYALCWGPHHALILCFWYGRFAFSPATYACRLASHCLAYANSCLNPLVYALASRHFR
OX1R antag-2 = antagonists of human orexin 1 receptor (OX1R); OX1R-expressing cells, FRET antagonist read-out; inhibition, % at 6.6 µM; 330,000 compounds, 1.8% hits; AID 485270; in the data active = inhibition mostly above about 38%, no sharp cut-off; inactive = mostly below about 40%;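 also: 0% = agonist challenge alone and 100% = reference antagonist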
GPR7 antag cf = confirmation of human GPR7 antagonists; GPR7-expressing cells, calcium fluorescence antagonist mode; shares compounds with GPR7 antagonist; inhibition, % at 4.4 µM; 2,400 compounds, 52% hits; in the data active = inhibition above about 24%;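 also: stimulated with the GPR7 agonist NPW; 0% = agonist plus vehicle and 100% = vehicle alone without agonist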
MCHR1 antagonist = antagonizes human MCHR1, a GPR7 antagonist counter-screen. shares compounds with GPR7 antagonist. MCHR1-expressing cells, fluorescence antagonist assay. inhibition, % at 4.4 µM. 2,400 compounds, 62% hits; in the data active = inhibition above about 22%;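 also: 0% = vehicle with agonist and 100% = vehicle without agonist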
An asterisk follows results filed as active; x = no result given.

SMILES | OX1R antag-1 | GPR7 antagonist | CHO parental Ca | GalR3 antag | OX1R antag-2 | GPR7 antag cf | MCHR1 antagonist
CC1C(=O)N(Cc2cn(CCC3OCCO3)nn2)CCS(=O)(=O)N1Cc1ccc(-c2ccccc2)cc1 (stereo not drawn) | x | x | x | -5.9 | x | x | x
Cc1ccccc1-c1nnc(NC(=O)c2cc3ccccc3oc2=O)s1 | x | -12.2 | x | x | x | x | x
CCOC(=O)c1ccc(NC(=S)N2CCSC2c2ccc(OC)cc2)cc1 (stereo not drawn) | -17.4 | 1.7 | -5.0 | -3.5 | 6.7 | x | x
CC1(O)C(=O)C2(C)C=CC1C1C(=O)N(c3ccccc3)C(=O)C12 (stereo not drawn) | x | x | x | -1.2 | x | x | x
Cc1ccc(C)c(CN2CCC(CNC(=O)Nc3ccc(C)c(C)c3)CC2)c1 | -21.4 | 36.4* | -12.9 | -4.8 | -8.4 | 16.7 | 24.8*
COc1ccc(OC)c2[nH]c(C(=O)N/N=C/c3ccccc3O)cc12 | -19.5 | 14.0 | -4.6 | -11.4 | 16.7 | x | x
CSc1ccc2c(c1)C(N1CCN(C)CC1)Cc1ccc(F)cc1S2 (stereo not drawn) | -8.0 | x | 1.8 | -4.7 | 5.9 | x | x
O=C1N/C(=C/c2ccc(N3CCCC3)cc2)C(=O)N1c1ccccc1 | -8.7 | 3.7 | -4.2 | -2.3 | 22.8 | x | x
COc1ccc2c(c1)C(C)CC(C)(C)N2C(=O)CSc1nc2ccccc2s1 (stereo not drawn) | -3.3 | 22.1* | -20.2 | -5.7 | 36.1 | 25.5* | 53.9*
COc1ccc(-c2cc(C)no2)cc1S(=O)(=O)N1CCOc2ccccc21 | -0.3 | 23.0* | -13.2 | -2.1 | 16.8 | 13.3 | 17.9
O=[N+]([O-])c1cc(/C=N/N2CCCCC2)ccc1Cl | -21.4 | -16.2 | -1.9 | -9.6 | 13.8 | x | x
Cc1nc2cc(NC(=O)c3ccc(S(=O)(=O)N(C)c4ccccc4)cc3)ccc2o1 | 13.6 | 44.7* | 20.5 | 9.9 | 15.8 | 63.4* | 81.1*
O=C(NC1CCCC1)C(c1ccsc1)N(Cc1ccco1)C(=O)Cc1cccs1 (stereo not drawn) | -35.4 | 43.9* | -40.7 | -5.3 | 24.5 | 43.1* | 30.9*
COc1ccc(C[C@H]2CN3C(=NC[C@@H]3Cc3ccccc3)N2CCNC(=O)c2ccc(C)c(Br)c2)cc1 | 0.9 | 19.3 | -14.2 | x | 6.3 | x | x
CCN(CC)S(=O)(=O)c1ccc(N2CCOCC2)c(NC(=O)c2cc3ccccc3o2)c1 | x | x | x | -4.5 | x | x | x
COc1ccc(N(CC(O)CN2CCOCC2)S(=O)(=O)c2ccc(C)cc2)cc1 (stereo not drawn) | -25.7 | 4.4 | -14.9 | -7.8 | 15.3 | x | x
CC(C)(C)c1ccc(C(=O)Nc2c3c(nn2C(C)(C)C)CS(=O)(=O)C3)cc1 | -5.9 | 26.2* | 3.3 | -2.1 | 6.8 | 15.2 | 22.9*
COc1c(Br)cc(Br)cc1/C=N/n1c(C)nnc1C | -16.9 | 26.9* | -9.9 | -5.8 | 13.2 | 0.0 | 10.3
CCOC(=O)C1=C(C)NC2=C(C(=O)CC(c3cccs3)C2)C1c1cccs1 (stereo not drawn) | -21.4 | -0.1 | 2.1 | -2.8 | 0.0 | x | x
O=C(N/N=C/c1cc(Cl)cc([N+](=O)[O-])c1O)C1CC1 | -13.0 | -17.1 | -3.8 | 1.2 | 54.5 | x | x
COc1ccc(-c2noc(COc3ccc4ccccc4c3Br)n2)cc1OC | 3.8 | 21.0* | -2.8 | 3.5 | 3.7 | -3.3 | -4.7
CC(C)=NOCC(=O)Nn1c(COc2c(C)cccc2C)nc2ccccc2c1=O | -33.4 | 25.8* | -12.5 | -4.9 | 4.8 | -15.7 | -2.8
COc1ccc(C2Nc3ccccc3C(=O)N2Cc2ccco2)cc1COc1ccc(F)cc1 (stereo not drawn) | -11.8 | 27.4* | 1.2 | -6.6 | 18.1 | 29.3* | 24.8*
O=C(c1ccc2c(c1)OCO2)N(Cc1ccco1)C1(C(=O)NC2CCCCC2)CCCCC1 | -28.2 | 41.2* | -34.5 | -6.4 | 8.9 | 40.0* | 42.3*
O=C(Nc1nccs1)c1ccc2ccccc2n1 | -6.3 | -1.6 | -13.7 | -10.1 | 70.9* | x | x
SMILES | OX1R antag-1 | GPR7 antagonist | CHO parental Ca | GalR3 antag | OX1R antag-2 | GPR7 antag cf | MCHR1 antagonist
Cc1ccc(C2CC(c3ccc(F)cc3)Nc3nc(N)nn32)cc1 (stereo not drawn) | 2.2 | 21.1* | 0.9 | 3.5 | 7.1 | 21.3 | 8.3
O=C(C(=O)N1CCC(CNC(=O)c2cccs2)CC1)c1cc2ccccc2o1 | x | x | x | -4.2 | x | x | x
Cc1cccn2cc(-c3cc4ccccc4oc3=O)nc12 | 0.9 | -6.3 | 1.4 | -0.6 | 9.9 | x | x
O=C(NN=Cc1ccccc1O)C(=O)Nc1ccc(F)cc1 | x | x | x | -8.1 | x | x | x
COC(=O)C1=C(C)N(Cc2cccc(C(F)(F)F)c2)C(=NCc2ccc3c(c2)OCO3)NC1c1ccc(Cl)cc1 (stereo not drawn) | x | x | x | -5.4 | x | x | x
CCCC(=O)OCCNc1cc(SCc2ccco2)c2nonc2c1[N+](=O)[O-] | -18.9 | -3.5 | -14.4 | 0.3 | 68.4* | x | x
CN(C)CCCN(C(=O)c1ccc(S(=O)(=O)N2CCc3ccccc3C2)cc1)c1nc2ccc(F)cc2s1 | -6.7 | 46.0* | -12.3 | -5.2 | 19.4 | 76.5* | 63.5*
NS(=O)(=O)c1cccc(NC(=O)COC(=O)CC2CC3CCC2C3)c1 (stereo not drawn) | -13.6 | 36.4* | -10.9 | -4.5 | -7.0 | -6.0 | -6.2
CN(C)c1cccc2c(S(=O)(=O)NC(=O)[C@H]3O[C@@H](n4cnc5c(N)ncnc54)[C@H](O)[C@@H]3O)cccc12 | x | x | x | 4.1 | x | x | x
N#Cc1c(Nc2ccccc2)sc(C(=O)c2ccc(F)cc2)c1N | -17.5 | -8.8 | -0.8 | -7.0 | 19.0 | x | x
Cc1ccc(NC(=O)c2nc(S(=O)(=O)Cc3ccccc3)ncc2Cl)cc1 | 37.6 | 35.4* | 38.9* | -2.3 | 11.5 | 59.8* | 98.3*
COc1cc(-c2nnc(COC(=O)C3c4ccccc4Oc4ccccc43)o2)cc(OC)c1OC | -12.0 | 11.0 | -13.5 | -5.6 | 42.8* | x | x
CCOc1ccc(C2CC(c3ccccc3C)n3ncnc3N2)cc1 (stereo not drawn) | -18.1 | 36.7* | -4.4 | 0.5 | 25.5 | 21.7 | 23.7*
Cc1ccc(-c2csc3ncnc(N4CCN(C(=O)c5ccccc5)CC4)c23)cc1 | -22.0 | 28.8* | -35.8 | -5.6 | 26.3 | 35.8* | 53.2*
Cc1nnc(NC(=O)CC(C)c2ccccc2)s1 (stereo not drawn) | -1.4 | -3.7 | -3.9 | -9.0 | 18.9 | x | x
Cc1noc(C)c1C(=O)OCC(=O)NCCc1ccc(Cl)cc1 | -16.3 | 19.9* | -11.4 | -4.0 | 6.8 | x | x
CCc1ccc(C2CC(c3ccccc3C)n3nc(N)nc3N2)cc1 (stereo not drawn) | 11.1 | 25.2* | -8.0 | -2.7 | 21.8 | 11.4 | 3.7
CC(CCN1C(Nc2ccccc2)=NC[C@@H]1Cc1ccccc1)c1ccccc1 (stereo partly drawn) | -43.4 | 37.7* | -31.3 | -9.0 | 22.4 | 51.4* | 24.7*
Cc1ccc2c(c1)C(=O)N(CCCCO)C2=O | -9.9 | 7.7 | 0.8 | -0.8 | 15.1 | x | x
CC(=O)c1c(C)[nH]c(C(=O)OCC(=O)Nc2cc(S(=O)(=O)N3CCCC3)ccc2Cl)c1C | -9.8 | -6.8 | -14.2 | -8.4 | 22.5 | x | x

Screening data (PubChem BioAssay)
